Active and inactive are the calls of the source. The calls are words filed in the database; no cut-off is given here.

Our source for the IC50 and Activity values is ChEMBL document CHEMBL4152279, “Synthesis, cytotoxic evaluation and target identification of thieno[2,3-d]pyrimidine derivatives with a dithiocarbamate side chain at C2 position” (Eur J Med Chem, 2018).

The subject of assay [1] is A549. The assay is described as follows: Cytotoxicity against human A549 cells by MTS assay. The class given is functional, cell-based. The essentials: (§1)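 MTS read-out (CellTiter 96 AQueous One) of proliferation in A549 or HCT-116 cells grown in DMEM with 10% FBS at 37 °C, 5% CO2. Taxol-resistant A549 cells were exposed for 72 h. Compounds were screened at 30 μM versus vehicle, with ≥50% inhibition counted active. Actives were then tested over a concentration range for IC50. Triplicate wells, three independent experiments, mean ± SD.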

For another assay, the system named is HT-29. The assay is described as follows: Cytotoxicity against human HT-29 cells at 30 uM by MTS assay. Format: functional, cell-based.
A further assay relates to HeLa. The assay is described as follows: Cytotoxicity against human HeLa cells at 30 uM by MTS assay. The class given is functional, cell-based. (In general: Tetrazolium assays rely on reduction of a dye to a coloured formazan, in cell work by metabolically active cells.)
The subject of assay [2] is HCT-116. The assay is described as follows: Cytotoxicity against human HCT116 cells by MTS assay. The class given is functional, cell-based. In short, it runs like this: as §1
The next assay deals with MCF7. The assay is described as follows: Cytotoxicity against human MCF7 cells at 30 uM by MTS assay. Format: functional, cell-based.
For a further assay, the system named is MDA-MB-231. The assay can be described thus: Cytotoxicity against human MDA-MB-231 cells at 30 uM by MTS assay. Format: functional, cell-based.
The test system of assay [3] is HCT-116. The assay is described as follows: Cytotoxicity against human HCT116 cells at 30 uM by MTS assay relative to control. The class given is functional. The essentials: as §1
Assay [4] deals with A549. The assay is described as follows: Cytotoxicity against human A549 cells at 30 uM by MTS assay relative to control. The class given is functional. In short, it runs like this: as §1

Take `COc1ccc(CNC(=S)SCc2nc3sc(C)cc3c(=O)[nH]2)c(OC)c1`: the IC50 in the assay with A549 [1] and in the assay on HCT-116 [2] was above 30 µM in each case. Also, the outcome in the assay on HT-29, in the assay with HeLa, with MCF7 and in the assay with MDA-MB-231 was inactive. Moreover, the Activity entry with HCT-116 [3] and in the assay with A549 [4] was “>=50%” each time.

In the case of `CCOC(=O)c1ccc(CSC(=S)NCc2nc3sc(C)cc3c(=O)[nH]2)cc1`, the result with HT-29, in the assay with HeLa, in the assay with MCF7, in the assay with MDA-MB-231, with HCT-116 [3] and in the assay on A549 [4] was inactive.

As to `COc1cc(CNC(=S)SCc2nc3sc(C)cc3c(=O)[nH]2)cc(OC)c1OC`, the IC50 (commonly the concentration that inhibits the measured activity by half) in the assay with A549 [1] stood at 7.89 µM; in the assay with HCT-116 [2], 14.9 µM. The result in the assay on HT-29, in the assay on HeLa, in the assay with MCF7 and in the assay with MDA-MB-231 was inactive. Also, the Activity entry in the assay on HCT-116 [3] and with A549 [4] was “>=50%” throughout.

Consider `Cc1cc2c(=O)[nH]c(CSC(=S)NCc3ccc4c(c3)OCO4)nc2s1`, for which the IC50 with A549 [1] was determined as 14 µM; with HCT-116 [2], 24.6 µM. Further, the outcome in the assay with HT-29, in the assay on HeLa, in the assay with MCF7 and in the assay with MDA-MB-231 was inactive. For the same compound, the Activity result in the assay on HCT-116 [3] and in the assay with A549 [4] was “>=50%” each time.

Take `Cc1cc2c(=O)[nH]c(CSC(=S)NCc3ccncc3)nc2s1`: the 50% inhibitory concentration (IC50) was found to be 7.43 µM in the assay with A549 [1] and 14.1 µM with HCT-116 [2]. For the same compound, the result with HT-29, with HeLa, with MCF7 and in the assay with MDA-MB-231 was inactive. Further, the Activity result in the assay on HCT-116 [3] and with A549 [4] was “>=50%” in each case.

Turning to `COc1ccccc1CNC(=S)SCc1nc2sc(C)cc2c(=O)[nH]1`, the IC50 with A549 [1] came out at 7.01 µM; in the assay on HCT-116 [2], 18.1 µM. In addition, the outcome with HT-29, with HeLa, in the assay with MCF7 and with MDA-MB-231 was inactive. Moreover, the Activity result with HCT-116 [3] and in the assay with A549 [4] was “>=50%” in each case.

Turning to `Cc1cc2c(=O)[nH]c(CNC(=S)SCc3ccc(F)cc3F)nc2s1`, the outcome in the assay on HT-29, in the assay with HeLa, with MCF7, with MDA-MB-231, with HCT-116 [3] and in the assay on A549 [4] was inactive.

For `Cc1cc2c(=O)[nH]c(CSC(=S)NCc3cccnc3)nc2s1`, the values for the IC50 with A549 [1] and with HCT-116 [2] were 5.79 µM and 9.3 µM, respectively. For the same compound, the result in the assay with HT-29, in the assay with HeLa, with MCF7 and with MDA-MB-231 was inactive. In addition, the Activity entry in the assay with HCT-116 [3] and in the assay on A549 [4] was “>=50%” throughout.

As for `Cc1cc2c(=O)[nH]c(CSC(=S)NCc3ccc(F)cc3F)nc2s1`, the IC50 in the assay on A549 [1] was 16.2 µM; in the assay with HCT-116 [2] it was above 30 µM. Further, the result with HT-29, with HeLa, in the assay on MCF7 and in the assay on MDA-MB-231 was inactive. The Activity result in the assay on HCT-116 [3] and in the assay with A549 [4] was “>=50%” each time.

On to `Cc1cc2c(=O)[nH]c(CSC(=S)NCc3ccc([N+](=O)[O-])cc3)nc2s1`, for which the results for the concentration for half-maximal inhibition (IC50) with A549 [1] and in the assay on HCT-116 [2] were 12.3 µM and 20.2 µM, respectively. Besides, the result in the assay on HT-29, in the assay with HeLa, in the assay on MCF7 and with MDA-MB-231 was inactive. The Activity entry in the assay on HCT-116 [3] and in the assay with A549 [4] was “>=50%” in each case.

For the compound `Cc1cc2c(=O)[nH]c(CSC(=S)NCc3ccc(Cl)cc3Cl)nc2s1`, the 50% inhibitory concentration (IC50) with A549 [1] is 29.5 µM; with HCT-116 [2] it was above 30 µM. For the same compound, the outcome with HT-29, in the assay with HeLa, with MCF7 and in the assay with MDA-MB-231 was inactive. Also, the Activity result in the assay on HCT-116 [3] and in the assay on A549 [4] was “>=50%” throughout.

As for `Cc1cc2c(=O)[nH]c(CSC(=S)NCc3ccccc3F)nc2s1`, the IC50 in the assay on A549 [1] was above 30 µM; in the assay on HCT-116 [2], 29.7 µM. Besides, the outcome in the assay on HT-29, in the assay with HeLa, in the assay with MCF7 and in the assay with MDA-MB-231 was inactive. The Activity result in the assay on HCT-116 [3] and with A549 [4] was “>=50%” in each case.

Take `COc1cccc(CSC(=S)NCc2nc3sc(C)cc3c(=O)[nH]2)c1`: the outcome in the assay with HT-29, in the assay on HeLa, in the assay with MCF7, in the assay on MDA-MB-231, in the assay with HCT-116 [3] and with A549 [4] was inactive.

Turning to `COc1ccc(CNC(=S)SCc2nc3sc(C)cc3c(=O)[nH]2)cc1`, the IC50 in the assay with A549 [1] was 29.1 µM; in the assay with HCT-116 [2] it was 24.5 µM. Moreover, the outcome in the assay on HT-29, with HeLa, in the assay on MCF7 and with MDA-MB-231 was inactive. The Activity entry with HCT-116 [3] and in the assay on A549 [4] was “>=50%” throughout.

For the compound `Cc1cc2c(=O)[nH]c(CSC(=S)NCc3ccc(Br)cc3)nc2s1`, the IC50 in the assay with A549 [1] amounted to 21.9 µM; in the assay with HCT-116 [2], 28.7 µM. Moreover, the outcome with HT-29, in the assay with HeLa, in the assay on MCF7 and with MDA-MB-231 was inactive. The Activity entry in the assay with HCT-116 [3] and in the assay with A549 [4] was “>=50%” each time.

On to `Cc1cc2c(=O)[nH]c(CNC(=S)SCc3ccc(Cl)cc3)nc2s1`, for which the outcome in the assay on HT-29, with HeLa, with MCF7, with MDA-MB-231, with HCT-116 [3] and in the assay with A549 [4] was inactive.

As for `COc1ccccc1CSC(=S)NCc1nc2sc(C)cc2c(=O)[nH]1`, the outcome in the assay with HT-29, in the assay on HeLa, in the assay on MCF7, with MDA-MB-231, in the assay on HCT-116 [3] and with A549 [4] was inactive.

Regarding `Cc1ccc(CSC(=S)NCc2nc3sc(C)cc3c(=O)[nH]2)cc1`, the outcome in the assay on HT-29, with HeLa, with MCF7, in the assay on MDA-MB-231, in the assay with HCT-116 [3] and with A549 [4] was inactive.

Take `Cc1cc2c(=O)[nH]c(CNC(=S)SCc3ccc([N+](=O)[O-])cc3)nc2s1`: the outcome in the assay on HT-29, in the assay on HeLa, in the assay on MCF7, in the assay with MDA-MB-231, with HCT-116 [3] and in the assay on A549 [4] was inactive.

For `COc1ccc(CSC(=S)NCc2nc3sc(C)cc3c(=O)[nH]2)cc1`, the outcome with HT-29, in the assay on HeLa, in the assay on MCF7, with MDA-MB-231, with HCT-116 [3] and with A549 [4] was inactive.

As to `Cc1cc2c(=O)[nH]c(CNC(=S)SCc3ccc(Br)cc3)nc2s1`, the result with HT-29, in the assay on HeLa, with MCF7, in the assay with MDA-MB-231, in the assay on HCT-116 [3] and in the assay with A549 [4] was inactive.

With `Cc1cc2c(=O)[nH]c(CSC(=S)NCc3cccs3)nc2s1`, the 50% inhibitory concentration (IC50) turned out to be 23 µM with A549 [1] and 27.8 µM with HCT-116 [2]. Further, the outcome in the assay with HT-29, in the assay on HeLa, in the assay on MCF7 and in the assay on MDA-MB-231 was inactive. Further, the Activity result in the assay on HCT-116 [3] and in the assay with A549 [4] was “>=50%” throughout.

Consider `Cc1cc2c(=O)[nH]c(CNC(=S)SCc3ccc(F)cc3)nc2s1`, for which the result with HT-29, in the assay on HeLa, in the assay on MCF7, with MDA-MB-231, in the assay with HCT-116 [3] and in the assay with A549 [4] was inactive.

As for `Cc1cc2c(=O)[nH]c(CNC(=S)SCc3ccc(C#N)cc3)nc2s1`, the result in the assay on HT-29, in the assay on HeLa, with MCF7, in the assay with MDA-MB-231, in the assay with HCT-116 [3] and with A549 [4] was inactive.

With `Cc1cc2c(=O)[nH]c(CNC(=S)SCc3ccccc3)nc2s1`, the result with HT-29, in the assay on HeLa, in the assay with MCF7, in the assay on MDA-MB-231, with HCT-116 [3] and with A549 [4] was inactive.
